Measured values taken from ChEMBL document CHEMBL1141248, “Filiasparosides A-D, cytotoxic steroidal saponins from the roots of Asparagus filicinus” (J Nat Prod, 2007).
Values after ≈ are worked out from the molar mass of the structure shown.

Key:
[1] = test system: A549; assay: Cytotoxicity against human A549 cells after 2 days; format: functional, cell-based; settings: A549, 48 h
Summary of the method: (§1)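 Growth inhibition under continuous exposure for 2 days. Stock solutions were made in DMSO and kept at -70 °C, then diluted into culture medium to a final DMSO of ≤1% (v/v). EC50 was taken as the concentration giving 50% growth inhibition.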

[2] = test system: MCF7; assay: Cytotoxicity against human MCF7 cells after 2 days; format: functional, cell-based; settings: MCF7, 48 h; summary of the method: as §1

## C[C@H]1CC[C@@]2(OC1)O[C@H]1C[C@H]3[C@@H]4CC[C@@H]5C[C@@H](O[C@@H]6O[C@H](CO)[C@@H](O[C@@H]7O[C@@H](C)[C@H](O)[C@@H](O)[C@H]7O)[C@H](O)[C@H]6O[C@H]6OC[C@H](O)[C@@H](O)[C@@H]6O)CC[C@]5(C)[C@H]4CC[C@]3(C)[C@H]1[C@@H]2C
[1]
  EC50: 2.3 µg/mL (≈ 2.68 µM)
[2]
  EC50: 3 µg/mL (≈ 3.5 µM)

## COc1cc([C@@H]2c3cc4c(cc3[C@@H](O[C@@H]3O[C@@H]5CO[C@@H](C)O[C@H]5[C@H](O)[C@H]3O)[C@H]3COC(=O)[C@H]23)OCO4)cc(OC)c1O [ETOPOSIDE]
[1]
  EC50: 0.8 µg/mL (≈ 1.36 µM)
[2]
  EC50: 2.8 µg/mL (≈ 4.76 µM)

## C[C@@H]1CC[C@@]2(OC1)O[C@H]1C[C@H]3[C@@H]4CC[C@H]5C[C@@H](O[C@@H]6O[C@H](CO[C@@H]7OC[C@H](O)[C@H](O)[C@H]7O)[C@@H](O[C@@H]7OC[C@@H](O)[C@H](O)[C@H]7O)[C@H](O)[C@H]6O)CC[C@]5(C)[C@H]4CC(=O)[C@]3(C)[C@H]1[C@@H]2C [FILIASPAROSIDE A]
[1]
  EC50: 13.3 µg/mL (≈ 15.5 µM)
[2]
  EC50: 11.2 µg/mL (≈ 13.1 µM)

## C[C@H]1CC[C@@]2(OC1)O[C@H]1C[C@H]3[C@@H]4CC[C@@H]5C[C@@H](O[C@@H]6O[C@H](CO)[C@@H](O[C@@H]7OC[C@@H](O)[C@H](O)[C@H]7O)[C@H](O)[C@H]6O)CC[C@]5(C)[C@H]4CC[C@]3(C)[C@H]1[C@@H]2C [ASPAFILIOSIDE A]
[1]
  EC50: 9.4 µg/mL (≈ 13.2 µM)
[2]
  EC50: > 20 µg/mL

## C[C@@H]1CC[C@@]2(OC1)O[C@H]1C[C@H]3[C@@H]4CC[C@H]5C[C@@H](O[C@@H]6O[C@H](CO[C@@H]7OC[C@H](O)[C@H](O)[C@H]7O)[C@@H](O)[C@H](O)[C@H]6O)CC[C@]5(C)[C@H]4CC(=O)[C@]3(C)[C@H]1[C@@H]2C [FILIASPAROSIDE B]
[1]
  EC50: 16.4 µg/mL (≈ 22.6 µM)
[2]
  EC50: 16.8 µg/mL (≈ 23.2 µM)

## C[C@H]1CC[C@@]2(OC1)O[C@H]1C[C@H]3[C@@H]4CC[C@@H]5C[C@@H](O[C@@H]6O[C@H](CO[C@@H]7OC[C@H](O)[C@H](O)[C@H]7O)[C@@H](O)[C@H](O)[C@H]6O)CC[C@]5(C)[C@H]4CC[C@]3(C)[C@H]1[C@@H]2C [FILIASPAROSIDE D]
[1]
  EC50: 2.4 µg/mL (≈ 3.38 µM)
[2]
  EC50: 10.3 µg/mL (≈ 14.5 µM)
